In brackets after ≈: the same amount, converted by molar mass.
What was measured:
[1] = system: Mycobacterium tuberculosis; assay: Antimycobacterial activity against Mycobacterium tuberculosis H37Rv ATCC 27294 after 28 days by colony forming unit determination; assay type: functional; conditions: H37Rv ATCC 27294, 672 h
Method in brief: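 Compounds added to Sula liquid medium as DMSO solutions (DMSO at most 2%), incubated at 37 °C for 28 days. MIC is the lowest concentration giving visible growth inhibition. Activity was confirmed by CFU counts after subculture onto drug-free Löwenstein-Jensen solid medium.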

[2] = Selectivity index, ratio of IC50 for human HepG2 cells to MIC for Mycobacterium tuberculosis H37Rv ATCC 27294; assay type: functional
Mycobacterium avium [3] = assay: Antimycobacterial activity against Mycobacterium avium CNTC 330/88 after 14 days; assay type: functional; conditions: CNTC 330/88, 336 h
Mycobacterium avium [4] = assay: Antimycobacterial activity against Mycobacterium avium CNTC 330/88 after 21 days; assay type: functional; conditions: CNTC 330/88, 504 h
Mycobacterium kansasii [5] = assay: Antimycobacterial activity against Mycobacterium kansasii CNTC My 235/80 after 7 days; assay type: functional; conditions: CNTC My 235/80, 168 h
Mycobacterium kansasii [6] = assay: Antimycobacterial activity against Mycobacterium kansasii CNTC My 235/80 after 14 days; assay type: functional; conditions: CNTC My 235/80, 336 h
Mycobacterium kansasii [7] = assay: Antimycobacterial activity against Mycobacterium kansasii CNTC My 235/80 after 21 days; assay type: functional; conditions: CNTC My 235/80, 504 h
Mycobacterium kansasii [8] = assay: Antimycobacterial activity against Mycobacterium kansasii CNTC 6509/96 after 7 days; assay type: functional; conditions: CNTC 6509/96, 168 h
Mycobacterium kansasii [9] = assay: Antimycobacterial activity against Mycobacterium kansasii CNTC 6509/96 after 14 days; assay type: functional; conditions: CNTC 6509/96, 336 h
Mycobacterium kansasii [10] = assay: Antimycobacterial activity against Mycobacterium kansasii CNTC 6509/96 after 21 days; assay type: functional; conditions: CNTC 6509/96, 504 h
HepG2 = assay: Cytotoxicity against human HepG2 cells measured after overnight incubation by MTT assay; assay type: cell-based
Method in brief: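 HepG2 cells in phenol-red-free RPMI-1640 with 10% FCS, 2 mM L-glutamine and gentamycin, seeded at 5 × 10³ per well. After 24 h at 37 °C, cells were exposed overnight to compound in serum-free medium. MTT (2 mg/mL) for 4 h, formazan dissolved in DMSO, read as OD540 minus OD620. % cytotoxicity versus untreated controls; IC50 taken from dose-response curves. Two independent experiments, 4–8 parallel measurements.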

PBMC = assay: Cytotoxicity against human PBMC measured after overnight incubation by MTT assay; assay type: cell-based
Method in brief: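 Freshly prepared human PBMC in phenol-red-free RPMI-1640 with 10% FCS, 2 mM L-glutamine and gentamycin, 2.0 × 10⁵ cells per well. After 24 h at 37 °C, overnight compound exposure in serum-free medium. MTT for 4 h, formazan in DMSO, OD540 minus OD620. % cytotoxicity versus controls; IC50 from dose-response curves. Two independent experiments.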

SH-SY5Y = assay: Cytotoxicity against human SH-SY5Y cells measured after overnight incubation by MTT assay; assay type: cell-based
Method in brief: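 SH-SY5Y neuroblastoma cells in phenol-red-free DMEM with 10% FCS, 2 mM L-glutamine, gentamycin and 1% NEAA, 7.5 × 10³ per well. After 24 h at 37 °C, overnight compound exposure in serum-free medium. MTT readout (OD540 minus OD620) against untreated controls; IC50 from dose-response curves. Two independent experiments.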

[11] = Hydrolytic stability of the compound in aqueous buffer at pH 7.4 after 48 hrs by HPLC analysis; assay type: physicochemical; conditions: pH 7.4, 48 h
Method in brief: (§1)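 Compound added from DMSO stock to 100 mM buffer (phosphate at pH 3 and 7.4, acetate at pH 5), final 3 nmol/mL. Sampled at set times up to 48 h, in triplicate. Parent compound and ciprofloxacin/formylciprofloxacin quantified by isocratic RP-18 HPLC with fluorescence detection (276/442 nm). Half-life given with 95% confidence intervals.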

[12] = Hydrolytic stability of the compound in aqueous buffer assessed as half life at pH 3 after 48 hrs by HPLC analysis; assay type: physicochemical; method in brief: as §1
[13] = Hydrolytic stability of the compound in aqueous buffer assessed as half life at pH 5 after 48 hrs by HPLC analysis; assay type: physicochemical; method in brief: as §1
[14] = Metabolic stability in rat plasma assessed as parent compound remaining after 48 hrs by HPLC analysis; assay type: ADME, cell-free; conditions: read-out: Stability
Method in brief: (§2)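 Compound spiked into rat plasma from DMSO stock, final 3 nmol/mL. 100 µL aliquots taken at set times and precipitated with an equal volume of acetonitrile. Gradient RP-18 HPLC (phosphate pH 2.0/acetonitrile) with fluorescence detection. Six runs: three to 48 h and three extended to 96 h. Result expressed as % parent compound remaining.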

[15] = Metabolic stability in rat plasma assessed as parent compound remaining after 96 hrs by HPLC analysis; assay type: ADME, cell-free; conditions: read-out: Stability; method in brief: as §2

CCn1cc(C(=O)O)c(=O)c2cc(F)c(N3CCNCC3)cc21 [NORFLOXACIN]
MIC [1]: 5 µg/mL (≈ 15.7 µM)
Selectivity Index [2]: 31.85
MIC (Mycobacterium avium [3]): 125 µM (≈ 39.9 µg/mL)
MIC (Mycobacterium avium [4]): 250 µM (≈ 79.8 µg/mL)
MIC (Mycobacterium kansasii [5]): 8 µM (≈ 2.55 µg/mL)
MIC (Mycobacterium kansasii [6]): 16 µM (≈ 5.11 µg/mL)
MIC (Mycobacterium kansasii [7]): 16 µM (≈ 5.11 µg/mL)
MIC (Mycobacterium kansasii [8]): 2 µM (≈ 0.639 µg/mL)
MIC (Mycobacterium kansasii [9]): 8 µM (≈ 2.55 µg/mL)
MIC (Mycobacterium kansasii [10]): 8 µM (≈ 2.55 µg/mL)
IC50 (HepG2): > 500 µM
IC50 (PBMC): > 500 µM
IC50 (SH-SY5Y): > 500 µM

O=C(N/N=C/Nc1ccc(C(=O)O)c(O)c1)c1cccc(F)c1
MIC [1]: 2 µg/mL (≈ 6.3 µM)
Selectivity Index [2]: 148.25
MIC (Mycobacterium avium [3]): 32 µM (≈ 10.2 µg/mL)
MIC (Mycobacterium avium [4]): 62.5 µM (≈ 19.8 µg/mL)
MIC (Mycobacterium kansasii [5]): 32 µM (≈ 10.2 µg/mL)
MIC (Mycobacterium kansasii [6]): 62.5 µM (≈ 19.8 µg/mL)
MIC (Mycobacterium kansasii [7]): 62.5 µM (≈ 19.8 µg/mL)
MIC (Mycobacterium kansasii [8]): 32 µM (≈ 10.2 µg/mL)
MIC (Mycobacterium kansasii [9]): 32 µM (≈ 10.2 µg/mL)
MIC (Mycobacterium kansasii [10]): 32 µM (≈ 10.2 µg/mL)
IC50 (HepG2): 934 µM
IC50 (PBMC): 934 µM

CCn1cc(C(=O)O)c(=O)c2cc(F)c(N3CCN(/C=N/NC(=O)c4ccc(F)cc4)CC3)cc21
MIC (Mycobacterium avium [3]): 125 µM (≈ 60.4 µg/mL)
MIC (Mycobacterium avium [4]): 250 µM (≈ 121 µg/mL)
MIC (Mycobacterium kansasii [5]): 16 µM (≈ 7.74 µg/mL)
MIC (Mycobacterium kansasii [6]): 32 µM (≈ 15.5 µg/mL)
MIC (Mycobacterium kansasii [7]): 62.5 µM (≈ 30.2 µg/mL)
MIC (Mycobacterium kansasii [8]): 32 µM (≈ 15.5 µg/mL)
MIC (Mycobacterium kansasii [9]): 62.5 µM (≈ 30.2 µg/mL)
MIC (Mycobacterium kansasii [10]): 62.5 µM (≈ 30.2 µg/mL)
IC50 (HepG2): > 797 µM
IC50 (PBMC): > 331 µM

NC(=O)c1cnccn1 [PYRAZINAMIDE]
MIC (Mycobacterium avium [3]): 500 µM (≈ 61.6 µg/mL)
MIC (Mycobacterium avium [4]): > 1000 µM
MIC (Mycobacterium kansasii [5]): 500 µM (≈ 61.6 µg/mL)
MIC (Mycobacterium kansasii [6]): > 1000 µM
MIC (Mycobacterium kansasii [7]): > 1000 µM
MIC (Mycobacterium kansasii [8]): 125 µM (≈ 15.4 µg/mL)
MIC (Mycobacterium kansasii [9]): 1000 µM (≈ 123 µg/mL)
MIC (Mycobacterium kansasii [10]): 1000 µM (≈ 123 µg/mL)

O=C(N/N=C/NC(=O)c1cnccn1)c1cccc(F)c1
MIC (Mycobacterium avium [3]): > 500 µM
MIC (Mycobacterium avium [4]): > 500 µM
MIC (Mycobacterium kansasii [5]): 250 µM (≈ 71.8 µg/mL)
MIC (Mycobacterium kansasii [6]): 250 µM (≈ 71.8 µg/mL)
MIC (Mycobacterium kansasii [7]): > 500 µM
MIC (Mycobacterium kansasii [8]): 250 µM (≈ 71.8 µg/mL)
MIC (Mycobacterium kansasii [9]): > 500 µM
MIC (Mycobacterium kansasii [10]): > 500 µM
IC50 (HepG2): > 130 µM
IC50 (PBMC): > 305 µM

O=C(O)c1ccc(N/C=N/NC(=O)c2ccccc2F)cc1O
MIC [1]: 2 µg/mL (≈ 6.3 µM)
Selectivity Index [2]: 192.06
MIC (Mycobacterium avium [3]): 32 µM (≈ 10.2 µg/mL)
MIC (Mycobacterium avium [4]): 62.5 µM (≈ 19.8 µg/mL)
MIC (Mycobacterium kansasii [5]): 32 µM (≈ 10.2 µg/mL)
MIC (Mycobacterium kansasii [6]): 32 µM (≈ 10.2 µg/mL)
MIC (Mycobacterium kansasii [7]): 62.5 µM (≈ 19.8 µg/mL)
MIC (Mycobacterium kansasii [8]): 32 µM (≈ 10.2 µg/mL)
MIC (Mycobacterium kansasii [9]): 62.5 µM (≈ 19.8 µg/mL)
MIC (Mycobacterium kansasii [10]): 62.5 µM (≈ 19.8 µg/mL)
IC50 (HepG2): 1210 µM
IC50 (PBMC): 1210 µM

O=C(N/N=C/NC(=O)c1cnccn1)c1ccc(C(F)(F)F)cc1
MIC (Mycobacterium avium [3]): > 1000 µM
MIC (Mycobacterium avium [4]): > 1000 µM
MIC (Mycobacterium kansasii [5]): 250 µM (≈ 84.3 µg/mL)
MIC (Mycobacterium kansasii [6]): 250 µM (≈ 84.3 µg/mL)
MIC (Mycobacterium kansasii [7]): 250 µM (≈ 84.3 µg/mL)
MIC (Mycobacterium kansasii [8]): 250 µM (≈ 84.3 µg/mL)
MIC (Mycobacterium kansasii [9]): 500 µM (≈ 169 µg/mL)
MIC (Mycobacterium kansasii [10]): 500 µM (≈ 169 µg/mL)
IC50 (HepG2): > 624 µM

O=C(N/N=C/N1CCN(c2cc3c(cc2F)c(=O)c(C(=O)O)cn3C2CC2)CC1)c1ccc(F)cc1
Stability [11]: Stable
half-life [12]: 2.9 h
half-life [13]: 11.8 h
remaining at 48 h [14]: 87%
remaining at 96 h [15]: 82%
MIC [1]: 1 µg/mL (≈ 2.02 µM)
Selectivity Index [2]: 634.29
MIC (Mycobacterium avium [3]): 62.5 µM (≈ 31 µg/mL)
MIC (Mycobacterium avium [4]): 125 µM (≈ 61.9 µg/mL)
MIC (Mycobacterium kansasii [5]): 4 µM (≈ 1.98 µg/mL)
MIC (Mycobacterium kansasii [6]): 4 µM (≈ 1.98 µg/mL)
MIC (Mycobacterium kansasii [7]): 8 µM (≈ 3.96 µg/mL)
MIC (Mycobacterium kansasii [8]): 8 µM (≈ 3.96 µg/mL)
MIC (Mycobacterium kansasii [9]): 8 µM (≈ 3.96 µg/mL)
MIC (Mycobacterium kansasii [10]): 16 µM (≈ 7.93 µg/mL)
IC50 (HepG2): > 1280 µM
IC50 (PBMC): > 763 µM

Nc1ccc(C(=O)O)c(O)c1 [AMINOSALICYLIC ACID]
MIC [1]: 0.2 µg/mL (≈ 1.31 µM)
MIC (Mycobacterium avium [3]): 32 µM (≈ 4.9 µg/mL)
MIC (Mycobacterium avium [4]): 125 µM (≈ 19.1 µg/mL)
MIC (Mycobacterium kansasii [5]): 125 µM (≈ 19.1 µg/mL)
MIC (Mycobacterium kansasii [6]): 1000 µM (≈ 153 µg/mL)
MIC (Mycobacterium kansasii [7]): > 1000 µM
MIC (Mycobacterium kansasii [8]): 32 µM (≈ 4.9 µg/mL)
MIC (Mycobacterium kansasii [9]): 125 µM (≈ 19.1 µg/mL)
MIC (Mycobacterium kansasii [10]): 500 µM (≈ 76.6 µg/mL)

O=C(N/N=C/Nc1ccc(C(=O)O)c(O)c1)c1cccc(C(F)(F)F)c1
MIC [1]: 4 µg/mL (≈ 10.9 µM)
MIC (Mycobacterium avium [3]): 250 µM (≈ 91.8 µg/mL)
MIC (Mycobacterium avium [4]): 500 µM (≈ 184 µg/mL)
MIC (Mycobacterium kansasii [5]): 32 µM (≈ 11.8 µg/mL)
MIC (Mycobacterium kansasii [6]): 125 µM (≈ 45.9 µg/mL)
MIC (Mycobacterium kansasii [7]): 125 µM (≈ 45.9 µg/mL)
MIC (Mycobacterium kansasii [8]): 62.5 µM (≈ 23 µg/mL)
MIC (Mycobacterium kansasii [9]): 62.5 µM (≈ 23 µg/mL)
MIC (Mycobacterium kansasii [10]): 62.5 µM (≈ 23 µg/mL)

— ChEMBL document CHEMBL1828506, “New fluorine-containing hydrazones active against MDR-tuberculosis” (Eur J Med Chem, 2011)
